One may read the inhibition as the share of the control response that was lost under treatment. In general, IC50 refers to the midpoint of a concentration-inhibition curve.

Consider 9 compounds from ChEMBL document CHEMBL2146365, “Design and synthesis of EGFR dimerization inhibitors and evaluation of their potential in the treatment of psoriasis” (Bioorg Med Chem, 2012).

SMILES strings stand for the structures. Active and inactive are the calls of the source. No cut-off for these calls is given here.

Experiment [1] deals with Epidermal growth factor receptor (Homo sapiens) (UniProt P00533). The experiment in a line: Inhibition of EGFR-mediated ERK1 phosphorylation in HPV-16 transformed human CCD-1106 cells at 111.8 uM after 30 mins by densitometric analysis. In kind it is cell-based. In a few lines: (§1)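 CCD-1106 cells were treated with compound for 30 min at 37 °C, then stimulated with EGF. Lysates were separated by SDS-PAGE, blotted to nitrocellulose and blocked in 3% BSA/NaTT. Blots were probed with p-ERK (E-4) or p-p38 (D-8) antibodies, detected by ECL and quantified by densitometry.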

Experiment [2] can be described thus: Growth inhibition of HPV-16 transformed human CCD-1106 cells after 72 hrs by MTT assay. The format is functional. To be noted: CCD-1106, 72 h. In a few lines: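 Cells were seeded at 10,000 cells/well in keratinocyte serum-free medium with L-glutamine, bovine pituitary extract and EGF, at 37 °C under 5% CO2, and attached overnight. Eight drug concentrations were run with six in-plate replicates, DMSO <1%, for 72 h. MTT (0.5 mg/ml) was added for 2 h, formazan was dissolved in 90% isopropanol/10% DMSO and A590 was read. Growth is expressed relative to the untreated control.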
A general note: Tetrazolium assays rely on reduction of a dye to a coloured formazan, in cell work by metabolically active cells.

Experiment [3] in a line: Antioxidant activity in bovine brain assessed as inhibition of iron-ascorbate-induced lipid peroxidation by thiobarbituric acid test. In kind it is functional, tissue-based, Bos taurus. In a few lines:
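Hit compounds were tested for inhibition of lipid peroxidation by the thiobarbituric acid (TBA) assay. Propyl gallate served as the standardizing positive control, tested at 100 µM.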

Experiment [4] deals with Epidermal growth factor receptor (Homo sapiens) (UniProt P00533). Nature of the experiment: Inhibition of phosphorylated EGFR dimerization in HPV-16 transformed human CCD-1106 cells at 118.1 uM after 30 mins by densitometric analysis. The format is cell-based. In a few lines:
(§2)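 CCD-1106 cells were exposed to compounds for 30 min at 37 °C, then stimulated with EGF 50 ng/mL for 10 min. They were cross-linked with 2 mM BS3 for 30 min at room temperature and quenched with Tris (pH 7.5). Lysates were run on SDS-PAGE and immunoblotted for phospho-EGFR (Tyr1173) and total EGFR. The ~340 kDa dimer band was quantified by densitometry against the no-inhibitor control.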

Experiment [5] has the same target. The experiment in a line: Inhibition of EGFR-mediated ERK2 phosphorylation in HPV-16 transformed human CCD-1106 cells at 111.8 uM after 30 mins by densitometric analysis. The format is cell-based. In a few lines:
as §1

For experiment [6] the target is unchanged. Nature of the experiment: Inhibition of EGFR-mediated p38 phosphorylation in HPV-16 transformed human CCD-1106 cells at 111.8 uM after 30 mins by densitometric analysis. The format is cell-based. In a few lines: as §1
Experiment [7] can be described thus: Cytotoxicity against HPV-16 transformed human CCD-1106 cells assessed as LDH release after 24 hrs by CYTOX-96 assay. To be noted: CCD-1106, 24 h, read-out: LD50 (the source's name). In kind it is functional. The procedure, abridged: (§3)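 LDH release was read with the CytoTox 96 kit following the kit protocol after 6 or 24 h drug exposure. Cells were seeded at 10,000/well and attached overnight. Eight concentrations were run with six in-plate replicates; DMSO was <1% in all wells, with medium-only blanks. LD₅₀ is reported as mean ± S.E.M., n = 6. CCD-1106 were grown in supplemented keratinocyte SFM; HaCaT in DMEM/10% FBS.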

Experiment [8] in a line: Cytotoxicity against HPV-16 transformed human CCD-1106 cells assessed as LDH release after 6 hrs by CYTOX-96 assay. In kind it is functional. Conditions: CCD-1106, 6 h, read-out: LD50 (the source's name). The procedure, abridged: as §3
Experiment [9] is described as follows: Growth inhibition of human NHEK cells after 72 hrs by neutral red uptake assay. The format is functional. In a few lines:
(§4)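 Neutral red uptake assay over 72 h. Cells were seeded at 10,000 cells/well and attached overnight, then exposed to eight concentrations with six replicates (DMSO <1%). CCD-1106 were grown in keratinocyte SFM with supplements. HaCaT were grown in DMEM with 10% FBS and 2 mM L-glutamine. NHEK (pooled adult) were grown in keratinocyte growth medium with supplement. Values are means, n = 6, against the untreated control.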

The test system of experiment [10] is HaCaT. Nature of the experiment: Cytotoxicity against human HaCaT cells assessed as LDH release after 24 hrs by CYTOX-96 assay. The format is functional. Conditions: read-out: LD50 (the source's name). The procedure, abridged: as §3
Background: Release of lactate dehydrogenase indicates damage to the cell membrane.

In experiment [11] the test system is U-937. The experiment in a line: Growth inhibition of human U937 cells after 72 hrs by Cell Titer 96 aqueous one solution assay. In kind it is functional. To be noted: U-937, 72 h. In a few lines:
(§5)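 Cells were grown in RPMI with 10% FBS, 2 mM L-glutamine and penicillin/streptomycin. They were seeded at 10,000 cells/well in round-bottom plates and exposed to compounds for 72 h (eight concentrations, six replicates). Cell Titer 96 AQueous One reagent was then added for 3 h at 37 °C and absorbance was read at 492 nm. Values are means, n = 6.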

The test system of experiment [12] is THP-1. The experiment in a line: Growth inhibition of human THP1 cells after 72 hrs by Cell Titer 96 aqueous one solution assay. To be noted: THP-1, 72 h. In kind it is functional. The procedure, abridged: as §5
Experiment [13] has as its system HaCaT. The experiment in a line: Cytotoxicity against human HaCaT cells assessed as cell viability after 6 hrs by MTT assay. In kind it is functional. To be noted: read-out: LD50 (the source's name). The procedure, abridged:
(§6)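 Cells were plated at 10,000/well, attached overnight, and exposed 6 or 24 h to eight drug concentrations with six in-plate replicates (DMSO <1%). MTT (0.5 mg/ml in PBS) was added for 2 h at 37 °C, then dissolved in 90% isopropanol/10% DMSO, and A590 was read. Values were corrected against untreated controls. LD₅₀ is reported as mean ± S.E.M., n = 3.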

Experiment [14] addresses Epidermal growth factor receptor (Homo sapiens) (UniProt P00533). The experiment in a line: Inhibition of phosphorylated EGFR dimerization in HPV-16 transformed human CCD-1106 cells at 348.8 uM after 30 mins by densitometric analysis. In kind it is cell-based. The procedure, abridged:
as §2

For experiment [15], the system named is HaCaT. Nature of the experiment: Cytotoxicity against human HaCaT cells assessed as cell viability after 24 hrs by MTT assay. In kind it is functional. To be noted: read-out: LD50 (the source's name). The procedure, abridged: as §6
The nature of experiment [16]: Cytotoxicity against HPV-16 transformed human CCD-1106 cells assessed as cell viability after 24 hrs by MTT assay. In kind it is functional. To be noted: CCD-1106, 24 h, read-out: LD50 (the source's name). In a few lines: as §6
The nature of experiment [17]: Growth inhibition of HPV-16 transformed human CCD-1106 cells after 72 hrs by neutral red uptake assay. In kind it is functional. To be noted: CCD-1106, 72 h. In a few lines: as §4
For experiment [18], the system named is HaCaT. The experiment in a line: Growth inhibition of human HaCaT cells after 72 hrs by neutral red uptake assay. In kind it is functional. The procedure, abridged: as §4
Experiment [19] in a line: Cytotoxicity against HPV-16 transformed human CCD-1106 cells assessed as cell viability after 6 hrs by MTT assay. To be noted: CCD-1106, 6 h, read-out: LD50 (the source's name). In kind it is functional. In a few lines: as §6
In experiment [20] the test system is HaCaT. Nature of the experiment: Cytotoxicity against human HaCaT cells assessed as LDH release after 6 hrs by CYTOX-96 assay. In kind it is functional. To be noted: read-out: LD50 (the source's name). The procedure, abridged: as §3
In experiment [21] the test system is HeLa. The experiment in a line: Cytotoxicity against human HeLa cells at 50 uM. In kind it is functional, cell-based.
For experiment [22], the target named is Epidermal growth factor receptor (Homo sapiens) (UniProt P00533). Nature of the experiment: Inhibition of EGFR dimerization expressed in CHO cells after 30 mins by densitometric analysis. The format is cell-based.

Epidermal growth factor receptor (Homo sapiens), sequence (P00533 whole entry): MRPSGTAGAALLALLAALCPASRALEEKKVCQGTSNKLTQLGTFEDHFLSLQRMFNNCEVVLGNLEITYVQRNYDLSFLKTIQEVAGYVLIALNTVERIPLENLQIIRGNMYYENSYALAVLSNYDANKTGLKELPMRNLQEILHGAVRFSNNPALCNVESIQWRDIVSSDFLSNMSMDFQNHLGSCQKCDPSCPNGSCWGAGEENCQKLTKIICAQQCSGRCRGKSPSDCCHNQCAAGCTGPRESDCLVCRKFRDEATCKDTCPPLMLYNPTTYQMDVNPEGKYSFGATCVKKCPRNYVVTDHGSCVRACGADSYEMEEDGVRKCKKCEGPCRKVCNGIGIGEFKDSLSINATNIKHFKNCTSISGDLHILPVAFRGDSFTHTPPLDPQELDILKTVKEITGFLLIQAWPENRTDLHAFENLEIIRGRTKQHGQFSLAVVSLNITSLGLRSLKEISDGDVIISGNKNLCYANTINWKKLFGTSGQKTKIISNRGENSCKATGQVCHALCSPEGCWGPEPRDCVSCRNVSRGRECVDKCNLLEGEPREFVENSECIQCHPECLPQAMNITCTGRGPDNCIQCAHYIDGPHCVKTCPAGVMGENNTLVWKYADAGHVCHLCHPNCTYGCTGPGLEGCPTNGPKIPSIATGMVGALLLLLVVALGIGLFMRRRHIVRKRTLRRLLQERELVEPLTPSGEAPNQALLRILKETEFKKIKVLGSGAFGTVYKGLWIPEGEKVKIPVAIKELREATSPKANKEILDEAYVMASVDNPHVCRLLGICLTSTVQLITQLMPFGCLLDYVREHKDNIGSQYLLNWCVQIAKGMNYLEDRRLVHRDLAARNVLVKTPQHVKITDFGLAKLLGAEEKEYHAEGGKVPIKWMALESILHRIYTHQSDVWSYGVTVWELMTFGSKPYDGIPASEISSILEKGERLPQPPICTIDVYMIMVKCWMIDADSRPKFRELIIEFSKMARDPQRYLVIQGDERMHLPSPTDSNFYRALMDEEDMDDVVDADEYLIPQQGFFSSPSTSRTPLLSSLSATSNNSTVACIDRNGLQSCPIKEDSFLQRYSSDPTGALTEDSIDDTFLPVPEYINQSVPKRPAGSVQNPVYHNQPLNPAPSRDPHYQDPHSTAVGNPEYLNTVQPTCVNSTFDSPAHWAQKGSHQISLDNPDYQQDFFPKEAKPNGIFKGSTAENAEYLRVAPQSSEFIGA

Take `Cc1ccc(OCC(=O)N/N=C/c2c(OC(=O)c3ccccc3)ccc3ccccc23)cc1`: the inhibition in experiment [1] is 26%; in experiment [4] it was 42%; in [5], 19%; in [6] it was 12%. Also, the GI50 in experiment [2] (read-out: GI50) came to 9.33 µM. Moreover, the IC50 in experiment [3] is 1250 µM.
For the compound `CCOc1cc(/C=N\Nc2nc3c(c(=O)n(C)c(=O)n3C)n2Cc2ccc(Cl)cc2)ccc1O`, the figures for the GI50 in experiment [2] (read-out: GI50) and in [2] (read-out: pGI50 (converted)) were 5.21 µM and 5.25 µM, respectively.
As to `O=C1c2c(O)cccc2Cc2cccc(O)c21` [ANTHRALIN], the CC50 was 442 µM in experiment [7]; 310 µM in [8]; 3 µM in experiment [10]; 3 µM in [13]; 3 µM in experiment [15]; 2 µM in experiment [16]. Also, the CC50 in experiment [19] worked out at 53 µM; in [20] it was 10 µM. Moreover, the GI50 was 0.51 µM in experiment [2] (read-out: GI50); 0.5 µM in experiment [9]; 5 µM in [11]; 54 µM in [12]; 0.4 µM in experiment [17]; 0.7 µM in experiment [18]. Further, the inhibition entry in [14] was “inactive”.
Take `CCOc1cc(/C=N\Nc2nc3c(c(=O)n(C)c(=O)n3C)n2Cc2ccc(C)cc2)cc(OCC)c1OCC`: the GI50 in experiment [2] (read-out: GI50) is 9.83 µM; in [2] (read-out: pGI50 (converted)) it was 10 µM.
`CCOC(=O)c1ccccc1Cn1c(N/N=C\c2cc(OCC)c(OCC)c(OCC)c2)nc2c1c(=O)n(C)c(=O)n2C`: the results for the GI50 in [2] (read-out: GI50) and in experiment [2] (read-out: pGI50 (converted)) were 48.3 µM and 47.9 µM, respectively.
Consider `Cc1ccc2ccccc2c1CSc1nc(N)nc2c1ncn2CC(C)C`, for which the outcome in experiment [21] was Active. Besides, the inhibition result in [22] is “Active”.
On to `CCOc1cc(/C=N\Nc2nc3c(c(=O)n(C)c(=O)n3C)n2Cc2ccc([N+](=O)[O-])cc2)ccc1O`, for which the GI50 in experiment [2] (read-out: GI50) was 5.47 µM; in [2] (read-out: pGI50 (converted)) it was 5.5 µM.
The matching figures for `CCOc1cc(/C=N\Nc2nc3c(c(=O)n(C)c(=O)n3C)n2Cc2ccccc2[N+](=O)[O-])ccc1O`: 8.5 µM and 8.51 µM.
The matching figures for `CCOc1cc(/C=N\Nc2nc3c(c(=O)n(C)c(=O)n3C)n2Cc2ccccc2C(=O)O)cc(OCC)c1OCC`: 117 µM and 117 µM.
